High-throughput results as filed in PubChem BioAssay.
SIRT5 inh: blocks human SIRT5 desuccinylation of peptide; inhibition, % at 15 µM; Q9NXA8; actives 1.1% (n = 330,000); Purified SirT5, succinyl-peptide AMC, trypsin-coupled fluorescence; in the data active = inhibition above about 15%; inconclusive = no clear call, values can overlap the other calls
Target sequence (Q9NXA8 whole entry, looked up): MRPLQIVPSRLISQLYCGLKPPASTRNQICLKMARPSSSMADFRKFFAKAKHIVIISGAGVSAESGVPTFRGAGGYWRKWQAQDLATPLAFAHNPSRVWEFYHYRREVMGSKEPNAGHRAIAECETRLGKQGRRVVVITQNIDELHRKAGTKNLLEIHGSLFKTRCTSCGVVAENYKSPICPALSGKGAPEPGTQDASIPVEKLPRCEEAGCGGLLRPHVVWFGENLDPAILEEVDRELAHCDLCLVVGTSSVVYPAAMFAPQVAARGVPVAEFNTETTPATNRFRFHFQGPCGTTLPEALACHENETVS
Xi reactivation: reactivates the inactive X chromosome in mouse fibroblasts. XiGFP mouse fibroblasts, % GFP-positive cells imaging, 3 d; cells co-treated with 5-aza-dC sensitizer; scaled so ellipticine positive control = 100%. activation, % at 7.58 µM. actives 0.055% (n = 360,000);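 active = mean normalized replicate activation at least 10% and every replicate at or above 10%; inconclusive = only one of the two criteria met; inactive = mean below 10% and not all replicates reach 10%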
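Assay system – SV40-immortalized XiGFP fibroblast cells, line 68-5-11 · Buffer or medium – DMEM supplemented with 5-aza-dC as sensitizing agent · Dosing – one concentration, pinned · Benchmarks – positive control ellipticine, 6 µM final · Times – 3 days compound exposure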
FGF22 binding: binders of recombinant human FGF22 by thermal shift; Q9HCT0; SYPRO orange fluorescence; percent of sucrose octasulfate shift, DMSO zero; activity (Tm shift, normalised), % at 9.99 µM; actives 1.5% (n = 340,000); AID 651658;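 active = mean Tm shift, scaled 0 neutral to 100 positive control, at about 1.3% or above, every replicate too, limit read from the data; inconclusive = no clear call, values can overlap the other calls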
Target sequence (Q9HCT0 whole entry, looked up): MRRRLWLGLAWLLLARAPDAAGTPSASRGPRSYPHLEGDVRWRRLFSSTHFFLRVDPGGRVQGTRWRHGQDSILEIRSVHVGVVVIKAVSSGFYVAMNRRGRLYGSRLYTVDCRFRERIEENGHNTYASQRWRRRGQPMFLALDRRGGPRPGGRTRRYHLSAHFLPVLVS
DENV2 CPE: protects cells from dengue virus 2 cytopathic effect. actives 1.7% (n = 350,000). CPE inhibition, % at 9.99 µM. DENV2-infected cells, cytopathic effect rescue, plate reader; in the data active = CPE inhibition above about 20%, passing the limit was not always enough; inconclusive = no clear call, values can overlap the other calls; tested in BHK-21 cells
ARNT-TACC3 inh: disrupts binding between human ARNT and TACC3 | Q9Y6A5 | AlphaScreen His-ARNT PAS-B/GST-TACC3 binding, luminescence; TACC3 fragment carries E629A point mutation | inhibition, % at 9.99 µM | actives 0.66% (n = 390,000) | AID 623870;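 active = mean inhibition of replicates at least 50% and at least half of replicates each reaching 50%; inconclusive = half or more replicates reach 50% but mean below 50%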
FN deposition inh: fibronectin deposition inhibition. actives 0.086% (n = 350,000). AH1F fibroblasts, Alexa488-fibronectin deposition fluorescence, overnight. AID 743247. inhibition, % at 12.6 µM;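 active = mean inhibition across replicates of 30% or more, regardless of how many single replicates reach that level; inconclusive = mean under 30% yet at least half of replicates reach 30%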
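Material – AH1F fibroblast monolayer, labelled fibronectin deposition · Reagent – labelled fibronectin 24 nM · Timing – 1 h adhesion, overnight exposure · Measured by – fluorescence at 485 nm excitation, 525 nm emission · Read-out – inhibition of fibronectin deposition signal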
Hits are given with their value. Only some compounds are listed: those with a hit (about 3.8% of all), similar ones and a draw of the others.

Results for C[C@@H]1CN([C@@H](C)CO)C(=O)c2cc(C#CCN(C)C)cnc2O[C@@H]1CN(C)C ?
SIRT5 inh: inactive; Xi reactivation: inactive; FGF22 binding: inactive; DENV2 CPE: inactive; ARNT-TACC3 inh: inactive; FN deposition inh: inactive

Results for O=C(Nc1nc(-c2ccncc2)cs1)c1ccc(S(=O)(=O)N2CCOCC2)cc1 ?
ARNT-TACC3 inh: inactive; FN deposition inh: inactive

How did COc1cc(C=NNc2ccc(S(=O)(=O)Nc3ccccc3C(=O)O)cc2[N+](=O)[O-])ccc1O do in these assays?
SIRT5 inh: 22; Xi reactivation: inactive; FGF22 binding: inactive; DENV2 CPE: inactive; ARNT-TACC3 inh: inactive; FN deposition inh: inactive

Results for CCNc1nc(NCC)nc(C(=O)NN)n1 ?
ARNT-TACC3 inh: 75; FN deposition inh: inactive

What do the screens show for `CCc1ccc(C(=O)COC(=O)[C@@H](NC(N)=O)[C@@H](C)CC)cc1`?
SIRT5 inh: inactive; Xi reactivation: inactive; FGF22 binding: 43.2; DENV2 CPE: inactive; ARNT-TACC3 inh: inactive; FN deposition inh: inactive

How did CCN1C(=O)CSC1=Nc1ccc(Cl)c(Cl)c1 do in these assays?
SIRT5 inh: inactive; Xi reactivation: inactive; FGF22 binding: inactive; DENV2 CPE: inactive; ARNT-TACC3 inh: active; FN deposition inh: inactive

What do the screens show for `CCN(C[C@H]1N[C@@](C)(C(=O)OC)[C@H]2C(=O)N(C)C(=O)[C@@H]12)C(=O)c1ccc(F)cc1`?
SIRT5 inh: 27.8; Xi reactivation: inactive; FGF22 binding: inactive; DENV2 CPE: inconclusive; ARNT-TACC3 inh: inactive; FN deposition inh: inactive

What do the screens show for `CCCC#Cc1ccc([C@H]2[C@H]3CN(S(=O)(=O)Cc4ccccc4)CC(=O)N3[C@H]2CO)cc1`?
SIRT5 inh: inactive; Xi reactivation: inactive; DENV2 CPE: inactive

How did C[C@@H](NC(=O)C[C@H]1C=C[C@@H](NC(=O)C2CC2)[C@@H](CO)O1)c1ccccc1 do in these assays?
SIRT5 inh: inactive; Xi reactivation: inactive; FGF22 binding: inactive; DENV2 CPE: inactive; ARNT-TACC3 inh: inactive; FN deposition inh: inactive

Results for C[C@H]1CCCCO[C@H](CN(C)Cc2ccccc2)[C@@H](C)CN([C@@H](C)CO)C(=O)c2cc(NC(=O)Nc3ccc(C(F)(F)F)cc3)ccc2O1 ?
SIRT5 inh: inactive; Xi reactivation: inactive; FGF22 binding: inactive; DENV2 CPE: 39; ARNT-TACC3 inh: inactive; FN deposition inh: inactive

How did NC(=O)c1ccc(Oc2cccc3cccnc23)c([N+](=O)[O-])c1 do in these assays?
SIRT5 inh: inactive; Xi reactivation: inactive; FGF22 binding: inactive; DENV2 CPE: inactive; ARNT-TACC3 inh: inactive; FN deposition inh: inactive

How did C[C@@H]1CN([C@H](C)CO)C(=O)c2cc(NC(=O)Nc3ccccc3)ccc2O[C@@H]1CN(C)Cc1ccccc1 do in these assays?
SIRT5 inh: 18; Xi reactivation: inactive; FGF22 binding: inactive; DENV2 CPE: inactive; ARNT-TACC3 inh: inactive; FN deposition inh: inactive

How did Cc1nc(N)nc(N)c1CCCc1ccc(Cl)c(Cl)c1 do in these assays?
SIRT5 inh: 15; Xi reactivation: inactive; FGF22 binding: inactive; DENV2 CPE: inactive; ARNT-TACC3 inh: inactive; FN deposition inh: inactive

How did C[C@@H]1CN([C@@H](C)CO)C(=O)c2cc(C3=CCCC3)cnc2O[C@@H]1CN(C)Cc1ccc(C(=O)O)cc1 do in these assays?
SIRT5 inh: inactive; Xi reactivation: inactive; FGF22 binding: inactive; DENV2 CPE: 24.9; ARNT-TACC3 inh: inactive; FN deposition inh: inactive

What do the screens show for `COCCNS(=O)(=O)c1ccc2c3c(cccc13)C(=O)N2C`?
SIRT5 inh: inactive; Xi reactivation: inactive; FGF22 binding: 43.5; DENV2 CPE: inactive; ARNT-TACC3 inh: inactive; FN deposition inh: inactive

How did CN(C)C(=O)c1ccc(-c2ccc(C3[C@H]4CNC[C@@H]3N4C(=O)NC3CCCCC3)cc2)cc1 (some centres not stated) do in these assays?
SIRT5 inh: inactive; Xi reactivation: inactive; DENV2 CPE: inactive; FN deposition inh: inactive

Results for COc1ccc(S(=O)(=O)Nc2ccc3c(c2)C(=O)N([C@@H](C)CO)C[C@@H](C)[C@@H](CN(C)S(=O)(=O)c2ccc(Cl)cc2)OCCCC[C@H](C)O3)cc1 ?
SIRT5 inh: 20.7; Xi reactivation: inactive; DENV2 CPE: 35.4; ARNT-TACC3 inh: inactive; FN deposition inh: inactive

Results for O=C(NCc1ccccn1)Nc1cc(Cl)ccc1Cl ?
SIRT5 inh: inactive; Xi reactivation: inactive; FGF22 binding: inactive; DENV2 CPE: inactive; ARNT-TACC3 inh: inactive

How did CN1CCN(NC(=S)NC2CCCC2)CC1 do in these assays?
SIRT5 inh: inactive; Xi reactivation: inactive; FGF22 binding: 43; DENV2 CPE: inactive; ARNT-TACC3 inh: inactive; FN deposition inh: inactive

What do the screens show for `COc1ccc(S(=O)(=O)Nc2ccc3c(c2)C(=O)N([C@@H](C)CO)C[C@@H](C)[C@@H](CN(C)S(=O)(=O)c2cccs2)O3)cc1`?
SIRT5 inh: inactive; Xi reactivation: inactive; FGF22 binding: inactive; DENV2 CPE: inactive; ARNT-TACC3 inh: inactive; FN deposition inh: inactive

Results for O=C(Cc1ccncc1)Nc1ccc2c(c1)[C@@H]1C[C@H](CC(=O)NC3CCCCC3)O[C@@H](CO)[C@@H]1O2 ?
SIRT5 inh: inactive; Xi reactivation: inactive; FGF22 binding: inactive; DENV2 CPE: inactive; ARNT-TACC3 inh: inactive

Results for C[C@H](CO)N1C[C@H](C)[C@@H](CN(C)S(=O)(=O)c2ccccc2)Oc2ccc(NS(C)(=O)=O)cc2C1=O ?
Xi reactivation: inactive

Results for C[C@@H]1CN([C@H](C)CO)C(=O)c2cccc(NC(=O)Nc3ccccc3)c2O[C@H]1CN(C)CC1CCCCC1 ?
SIRT5 inh: inactive; Xi reactivation: inactive; FGF22 binding: inactive; DENV2 CPE: inactive; ARNT-TACC3 inh: inactive
